From PubChem BioAssay
PREPL inh: inhibitors of human prolyl oligopeptidase-like enzyme PREPL; recombinant PREPL, fluorescence polarization activity-based probe; inhibition, % at 5.96 µM; 320,000 tested, 0.68% active; AID 2751; in the data active means inhibition above about 43%;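 further: 0% = enzyme with DMSO and 100% = wells lacking enzyme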
Target sequence (Q4J6C6 whole entry, looked up): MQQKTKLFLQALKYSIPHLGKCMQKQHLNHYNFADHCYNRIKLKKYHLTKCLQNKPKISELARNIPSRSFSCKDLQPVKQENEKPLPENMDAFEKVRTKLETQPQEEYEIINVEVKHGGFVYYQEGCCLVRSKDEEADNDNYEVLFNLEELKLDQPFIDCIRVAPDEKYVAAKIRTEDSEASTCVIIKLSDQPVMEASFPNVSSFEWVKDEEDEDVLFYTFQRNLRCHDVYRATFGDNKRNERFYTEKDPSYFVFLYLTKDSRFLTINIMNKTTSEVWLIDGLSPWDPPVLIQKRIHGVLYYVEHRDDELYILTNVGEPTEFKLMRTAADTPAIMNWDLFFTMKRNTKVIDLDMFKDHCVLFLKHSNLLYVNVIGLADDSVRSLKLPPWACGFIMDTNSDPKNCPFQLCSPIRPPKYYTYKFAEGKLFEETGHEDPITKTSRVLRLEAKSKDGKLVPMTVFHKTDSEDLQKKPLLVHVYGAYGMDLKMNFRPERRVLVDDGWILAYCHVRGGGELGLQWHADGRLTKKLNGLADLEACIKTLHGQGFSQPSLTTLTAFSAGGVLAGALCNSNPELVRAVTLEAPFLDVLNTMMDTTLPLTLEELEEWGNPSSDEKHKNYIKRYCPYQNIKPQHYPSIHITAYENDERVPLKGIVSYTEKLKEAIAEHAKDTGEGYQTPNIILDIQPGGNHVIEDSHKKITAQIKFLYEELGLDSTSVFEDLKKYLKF
GRIN3A LBD mod: modulators (binders) of human NR3A ligand-binding domain. NR3A LBD differential scanning fluorimetry, Tm shift; 0% = protein alone, 100% = glycine-bound protein. 340,000 tested, 2.5% active. Tm shift relative to glycine control, % at 25 µM;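 active means melting temperature shift of at least 10% of the positive control shift, at one fixed dose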
T cruzi repl: blocks replication of Trypanosoma cruzi; T. cruzi beta-gal in NIH3T3, luminescence, 90 h; inhibition, % (concentration not given with the values); 300,000 tested, 1.4% active;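 active means mean inhibition across valid replicates above about 55%, limit read from the data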;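 further: signal also drops with host cell toxicity which is not excluded here; 0% = plate median of DMSO wells and 100% = zero luminescence signal; higher percent means less beta-gal luminescence so fewer parasites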
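System: Mouse NIH/3T3 fibroblasts infected with β-gal-expressing T. cruzi Tulahuen C4 | Quantity: NIH/3T3 cells, 5,000 per well | Reagent: 5000 reporter trypomastigotes per well | Dosing: Compound pinned at 50 nL/well, DMSO | Schedule: 3 h host attachment, then at least 90 h co-culture | Detection: GalScreen luminescence, 60 min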
CSC inhib: cancer stem cell inhibition. cancer stem cell-like cells viability, luminescence. inhibition, % at 7.5 µM. 300,000 tested, 1.1% active; in the data active means inhibition above about 75%; tested in HMLE shEcad cells
CHOP inh: inhibitors of CHOP induction in ER stress response | CHO-K1 CHOP-promoter luciferase, tunicamycin-induced, 15-18 h | inhibition, % at 10 µM | 220,000 tested, 3.8% active | AID 2732;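 active means compounds that reduced the stress-induced luciferase reporter signal by more than about 70% of percent inhibition, limit read from the data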;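 further: 0% = tunicamycin plus vehicle and 100% = wells without tunicamycin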
Beta apoptosis: blocks beta cell apoptosis. INS-1E cytokine-induced death, ATP luminescence, 48 h; percent of positive-control rescue, neutral wells zero. protection from apoptosis, % (test concentration not listed). 300,000 tested, 0.8% active. AID 435005;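 active means Every replicate reaches about 75%, or at least half do and their mean reaches it too, limit read from the data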;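 further: 0% = cytokine-treated negative control wells and 100% = positive control rescue; higher means more ATP so stronger rescue from cytokine killing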
The depositor's hits bear a star; ? = inconclusive; / = no result shown. Only some compounds are listed: those with a hit (about 6.7% of all), similar ones and a draw of the others.

SMILES	PREPL inh	GRIN3A LBD mod	T cruzi repl	CSC inhib	CHOP inh	Beta apoptosis
CCOc1cc(C(c2c(C)[nH][nH]c2=O)c2c(C)[nH][nH]c2=O)ccc1OC(=O)c1cccc([N+](=O)[O-])c1	86.2*	-12.8	0.9	-10.0	-0.1	-3.2
Cc1cccc(-c2noc(CCC(=O)N3CCN(c4cc(C)ccc4C)CC3)n2)c1	/	16.8*	/	/	/	/
CCCNC(=O)NC(=O)COC(=O)c1oc2ccc(OCC)cc2c1C	-6.8	-1.6	-11.4	-12.7	72.4*	/
C[C@H]1c2cccc(O)c2C(O)=C2C(=O)[C@]3(O)C(O)=C(C(N)=O)C(=O)[C@@H](N(C)C)C3[C@@H](O)C21 (some centres undefined)	1.8	3.1	-13.3	4.2	/	-23.1
C#CCOCCOCCOCCNc1nc(N2CCN(C(=O)CCCCCCCCCCNC(=O)[C@@H](CCSC)n3cc(CCO)nn3)CC2)nc(N2CCN(C(=O)CCCCCCCCCCNC(=O)[C@H]([C@@H](C)CC)n3cc(CCCCN=C(N)N)nn3)CC2)n1	40.0	7.4	/	-17.6	/	36.9
CS(=O)(=O)Nc1cccc(C2=NN(C(=O)c3ccccc3Cl)C(c3ccccc3O)C2)c1 (centres undefined)	-2.1	-10.0	13.5	-12.7	16.0	-2.6
O=C(NCCNc1ccc([N+](=O)[O-])cc1)c1ccc(Cl)cc1	-6.4	12.8*	13.5	8.8	-7.0	4.3
CCn1c(SCC(=O)N(C)CC(=O)Nc2ccc(F)c(F)c2F)nnc1-c1ccco1	-2.6	-1.3	-15.3	3.3	/	/
CCOC(=O)C1(Cc2ccccc2C(F)(F)F)CCN(C(C)CCn2cccn2)CC1 (centres undefined)	-93.2	1.0	67.9*	-3.2	19.6	-0.7
Cc1nnc(NC(=O)c2ccc(S(=O)(=O)N3CCc4ccccc4C3)cc2)o1	10.6	-3.0	-6.5	24.5	14.5	-2.4
COc1ccc(S(=O)(=O)Nc2cccc(S(=O)(=O)N3CCCC3)c2)cc1OC	-0.2	-1.0	-1.0	-5.2	/	/
Cc1cccc(-c2sc(Nc3ccccc3)n[n+]2-c2ccccc2)c1	-6.6	-5.7	/	-25.4	/	-2.5
COc1ccccc1CNC(=O)CCNC(=O)c1ccco1	/	-0.3	/	/	/	/
COc1ccc(NS(=O)(=O)c2cc(NC(=O)c3ccc(=O)[nH]c3)ccc2C)cc1	0.0	-1.3	/	/	/	-0.5
CCOc1ccc(-c2cc(CCCC(=O)NCCc3ccccc3)no2)cc1	-7.6	-16.9	12.4	1.7	69.1	-1.8
O=c1c(Cl)c(N/N=C/c2ccc(Br)cc2)cnn1-c1ccccc1	-21.6	13.2*	7.3	-6.1	5.2	-2.2
O=C(Nc1cccc([N+](=O)[O-])c1)c1ccc2snnc2c1	-0.3	1.7	2.6	5.3	/	-4.0
O=C(C1CCCN(Cc2cccs2)C1)N1CCCCCC1 (centres undefined)	1.3	10.8*	22.6	/	-17.2	-4.7
Cc1ccccc1C(=NCCCN(C)C)c1ccccc1C	4.2	-2.6	-3.9	-8.3	6.0	1.4
Cc1nc(NCCc2ccc(S(N)(=O)=O)cc2)c2c(C)c(C)sc2n1	12.3	2.0	-7.2	18.0	39.2	?
CC(=O)NNC(=S)NC(=O)c1ccccc1	0.8	0.4	3.3	/	10.9	-3.4
CC(=O)NNC(=S)NC(=O)c1ccc(C)cc1	5.9	-0.3	-16.3	/	80.0*	1.3
COCCNC(=O)[C@H]1N2C(=O)c3ccccc3C2SC1(C)C (some centres undefined)	10.2	1.2	-1.1	-11.0	/	-9.3
COc1ccc(C(=O)Nc2cccc(/C=C(\CCC(=O)O)c3nc4ccccc4s3)c2)cc1	-9.5	-6.2	-1.6	-9.7	83.4*	2.1
O=C(NN=Cc1cc([N+](=O)[O-])ccc1O)c1cccc2ccccc12	/	1.3	/	/	/	/
SMILES	PREPL inh	GRIN3A LBD mod	T cruzi repl	CSC inhib	CHOP inh	Beta apoptosis
C/C(=N\OCC(=O)OCC(=O)NC(=O)c1ccccc1)c1ccc2c(c1)OCO2	-0.2	0.6	-4.9	-2.5	/	-1.5
Cc1ccc(NC(=O)c2ccc(C)c(S(=O)(=O)N3CCOCC3)c2)nc1	-2.4	-0.6	5.4	-10.0	/	/
O=C(CC1NCCc2ccccc21)Nc1ccc(Oc2ccccc2)cc1 (centres undefined)	-3.4	-5.9	41.9	95.0*	50.0	/
C#CCOc1ccc(/C=C2\SC(=S)N(Cc3cccnc3)C2=O)cc1	16.4	0.5	29.4	78.5*	-7.7	/
COc1ccc(CNCc2ccc(C(F)(F)F)cc2)cc1OC	-3.7	-4.6	-12.7	-11.2	/	-2.4
O=C(Nc1c(C(=O)c2ccccc2)oc2ccccc12)c1cc(-c2ccccc2O)n[nH]1	1.2	28.4*	15.4	-13.5	89.7*	3.0
O=C(COc1ccc(-c2nnco2)cc1)Nc1ccc(C(F)(F)F)cc1	-26.7	-5.6	19.6	0.9	/	-0.1
Cc1ccc(S(=O)(=O)NCCc2cn3nc(C)c(C)nc3n2)cc1C	4.6	1.2	-5.5	-8.1	/	-0.2
CCc1c(C)c(C#N)c2[nH]c3ccccc3n2c1=S	29.4	10.9*	37.4	11.8	36.6	6.1
O=C(Nc1cccc(Cl)c1)Nc1ccon1	3.0	0.1	20.9	-21.4	/	0.5
Cc1ncc(CN2CCCC(CCC(=O)NCc3ccccc3F)C2)s1 (centres undefined)	-2.9	0.2	61.0*	-14.7	-1.1	-10.0
COc1ccccc1NC(=O)Cn1cc(C(=O)c2ccco2)c2ccccc21	-3.5	-6.7	-14.0	-10.6	34.2	86.7*
O=C(NNC(=S)NC(=O)c1cccs1)c1ccc(NC(=O)c2ccccc2)cc1	5.8	23.1*	9.3	10.8	49.1	23.9
COc1ccc(-n2c(C)cc(C(=O)CSc3ccc(NC(C)=O)cc3)c2C)cc1	-15.2	-8.7	11.2	168.6*	42.1	4.8
COc1ccc(C2=NN(C(=O)c3cccs3)C(c3ccccc3O)C2)cc1 (centres undefined)	-2.7	5.2	60.5*	/	61.9	19.0
CCCCCCOc1ccc(OCC(O)CN2C(=O)NC(C)(C)C2=O)cc1 (centres undefined)	-3.7	13.7*	-4.9	-4.0	8.3	0.1
O=C(CSc1ccc(Br)c2cccc(Cl)c12)Nc1ccc(S(=O)(=O)Nc2nccs2)cc1	-20.9	13.0*	-28.1	-18.9	9.2	-5.3
O=C(NCC(=O)N(c1ccccc1)C(C(=O)NC1CCCCC1)c1cccnc1)c1cccs1 (centres undefined)	-5.7	-1.5	-16.7	-15.6	85.6*	-7.4
CCCn1c(SCC(=O)Nc2cc(Cl)ccc2OC)nc(O)cc1=O	-1.7	-0.3	/	/	/	1.9
COC(=O)c1ccc([C@@H]2C[C@H]3CN(Cc4cccnc4)C(=O)[C@]34CCCN24)cc1	0.5	1.2	-4.5	-15.3	-15.6	-0.8
Cc1cccc(-c2noc(CCC(=O)NCc3ccco3)n2)c1	10.0	-1.4	0.3	1.0	45.0	2.8
Cc1ccc(S(=O)(=O)Nc2ccc(N3CCN(C)CC3)nc2)cc1	-1.7	-1.5	57.7*	20.3	-0.1	-6.8
CC1CCc2nc(NC(=O)Cc3cccs3)sc2C1 (centres undefined)	-6.1	-3.1	-9.2	0.8	6.8	0.0
O=C(COC(=O)c1ccc(Cl)c([N+](=O)[O-])c1)NC1CCCC1	-3.3	0.3	6.5	-10.3	/	-7.4
CCN(CC)CCN(C)C(=O)CCc1nnc(-c2ccc(C)s2)o1	9.4	2.1	57.4*	4.7	10.9	-7.8
